Measurements published in ChEMBL document CHEMBL5357042, “Discovery of imidazo[1,2-b]pyridazine-containing TAK1 kinase inhibitors with excellent activities against multiple myeloma” (RSC Med Chem, 2024).
Active and inactive are the calls of the source. The rule behind the calls is not given here.

What was measured:
[1] = biological target: T1, Mitogen-activated protein kinase kinase kinase 7 (Homo sapiens) (UniProt O43318); test: Inhibition of TAK1 (unknown origin) at 500 nM by ADP-Glo kinase assay
T1 sequence (whole entry): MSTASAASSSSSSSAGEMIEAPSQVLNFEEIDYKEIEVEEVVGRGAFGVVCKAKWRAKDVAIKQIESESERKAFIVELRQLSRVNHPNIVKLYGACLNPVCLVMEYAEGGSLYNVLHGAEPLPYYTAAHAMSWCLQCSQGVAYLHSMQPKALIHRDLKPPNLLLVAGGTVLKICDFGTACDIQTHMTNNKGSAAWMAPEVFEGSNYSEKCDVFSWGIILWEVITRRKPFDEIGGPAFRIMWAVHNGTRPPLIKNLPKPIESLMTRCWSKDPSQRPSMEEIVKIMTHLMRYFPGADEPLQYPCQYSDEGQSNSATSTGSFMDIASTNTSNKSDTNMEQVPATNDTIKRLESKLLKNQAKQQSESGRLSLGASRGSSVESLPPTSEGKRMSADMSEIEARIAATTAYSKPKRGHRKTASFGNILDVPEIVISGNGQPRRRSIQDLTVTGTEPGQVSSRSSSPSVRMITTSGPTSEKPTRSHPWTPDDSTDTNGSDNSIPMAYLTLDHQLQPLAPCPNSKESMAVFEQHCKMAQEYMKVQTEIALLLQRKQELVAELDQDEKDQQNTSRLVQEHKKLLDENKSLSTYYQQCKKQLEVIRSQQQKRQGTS

[2] = biological target: T1, Mitogen-activated protein kinase kinase kinase 7 (Homo sapiens); test: Inhibition of TAK1 (unknown origin) at 100 nM by ADP-Glo kinase assay
[3] = biological target: T1, Mitogen-activated protein kinase kinase kinase 7 (Homo sapiens); test: Inhibition of TAK1 (unknown origin) at 20 nM by ADP-Glo kinase assay
MPC-11 [4] = test: Cytotoxicity against mouse MPC-11 cells assessed as reduction in cell viability incubated for 72 hrs by CellTiter-Blue assay; assay type: functional
Outline: (§1)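 H929 (RPMI, 10% heat-inactivated FBS) or MPC-11 (DMEM, 10% FBS) cells, under 10 passages, 37 °C, 5% CO₂; 4–5 × 10³ cells/well seeded, 24 h, then compound at various concentrations for 72 h. CellTiter-Blue added for 3 h, fluorescence ex/em 560/590 nm. Normalized to DMSO-treated cells; triplicate, mean and standard deviation.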

NCI-H929 = test: Cytotoxicity against human NCI-H929 cells assessed as reduction in cell viability incubated for 72 hrs by CellTiter-Blue assay; assay type: functional; outline: as §1
MPC-11 [5] = test: Cytotoxicity against mouse MPC-11 cells assessed as reduction in cell viability at 0.2 to 1 uM to incubated for 72 hrs by CellTiter-Blue assay; assay type: functional, cell-based; settings: dose 0.2-1 µM; outline: as §1

inhibition [1] | inhibition [2] | SMILES | other results
100% | > 50% | CCc1n[nH]c2ccc(-c3cnc4ccc(N5C[C@@H](C)O[C@@H](C)C5)nn34)cc12 | inhibition [3]: > 50%; GI50 (MPC-11 [4]): 94 nM; GI50 (NCI-H929): 30 nM
< 50% | – | C[C@@H]1CN(c2ccc3ncc(-c4ccc5c(cnn5C)c4)n3n2)C[C@H](C)O1 | –
74% | < 50% | C[C@@H]1CN(c2ccc3ncc(-c4ccc(C(N)=O)cc4)n3n2)C[C@H](C)O1 | –
> 50% | 91% | Cc1n[nH]c2ccc(-c3cnc4ccc(N5CCOCC5)nn34)cc12 | –
> 50% | 46% | COCCN1CCN(c2ccc3ncc(-c4ccc5[nH]nc(C)c5c4)n3n2)CC1 | –
< 50% | – | C[C@@H]1CN(c2ccc3ncc(-c4cccc5[nH]ncc45)n3n2)C[C@H](C)O1 | –
< 50% | – | C[C@@H]1CN(c2ccc3ncc(-c4cccnc4)n3n2)C[C@H](C)O1 | –
100% | > 50% | Cc1n[nH]c2ccc(-c3cnc4ccc(N5CCOC(C)(C)C5)nn34)cc12 | inhibition [3]: > 50%; GI50 (MPC-11 [4]): 126 nM; GI50 (NCI-H929): 24 nM; Activity (MPC-11 [5]): Active
> 50% | > 50% | Cc1n[nH]c2ccc(-c3cnc4ccc(N5C[C@@H]6C[C@H]5CO6)nn34)cc12 | inhibition [3]: > 50%; GI50 (MPC-11 [4]): 101 nM; GI50 (NCI-H929): 45 nM; Activity (MPC-11 [5]): Active
< 50% | – | Cc1nc2ccc(N3C[C@@H](C)O[C@@H](C)C3)nn2c1-c1ccc2[nH]nc(C)c2c1 | –
> 50% | > 50% | Cc1n[nH]c2ccc(-c3cnc4ccc(N5C[C@H]6C[C@@H]5CO6)nn34)cc12 | inhibition [3]: > 50%; GI50 (MPC-11 [4]): 155 nM; GI50 (NCI-H929): 71 nM; Activity (MPC-11 [5]): Active
< 50% | – | C[C@@H]1CN(c2ccc3ncc(-c4ccc(S(N)(=O)=O)cc4)n3n2)C[C@H](C)O1 | –
> 50% | > 50% | C[C@@H]1CN(c2ccc3ncc(-c4ccc5cnn(C)c5c4)n3n2)C[C@H](C)O1 | –
< 50% | – | C[C@@H]1CN(c2ccc3ncc(-c4ccncc4)n3n2)C[C@H](C)O1 | –
< 50% | – | C[C@@H]1CN(c2ccc3ncc(-c4ccc(C#N)cc4)n3n2)C[C@H](C)O1 | –
> 50% | > 50% | C[C@@H]1CN(c2ccc3ncc(-c4ccc5[nH]ncc5c4)n3n2)C[C@H](C)O1 | –
< 50% | – | C[C@@H]1CN(c2ccc3ncc(-c4ccc5c(c4)CC(=O)N5)n3n2)C[C@H](C)O1 | –
< 50% | – | C[C@@H]1CN(c2ccc3ncc(-c4ccc(F)c(C#N)c4)n3n2)C[C@H](C)O1 | –
< 50% | – | C[C@@H]1CN(c2ccc3ncc(-c4ccc(F)cc4)n3n2)C[C@H](C)O1 | –
< 50% | – | C[C@@H]1CN(c2ccc3ncc(-c4cccc(S(C)(=O)=O)c4)n3n2)C[C@H](C)O1 | –
< 50% | – | C[C@@H]1CN(c2ccc3ncc(-c4ccc(C(F)(F)F)cc4)n3n2)C[C@H](C)O1 | –
< 50% | – | C[C@@H]1CN(c2ccc3ncc(-c4ccc(Cl)cc4)n3n2)C[C@H](C)O1 | –
< 50% | – | C[C@@H]1CN(c2ccc3ncc(-c4cccc(C#N)c4)n3n2)C[C@H](C)O1 | –
> 50% | > 50% | C[C@@H]1CN(c2ccc3ncc(-c4ccc5cn[nH]c5c4)n3n2)C[C@H](C)O1 | –
< 50% | – | C[C@@H]1CN(c2ccc3ncc(-c4ccccc4)n3n2)C[C@H](C)O1 | –
– | 26% | Cc1n[nH]c2ccc(-c3cnc4cccnn34)cc12 | –
> 50% | > 50% | Cc1n[nH]c2ccc(-c3cnc4ccc(N5C[C@@H](C)O[C@H](C)C5)nn34)cc12 | inhibition [3]: > 50%; Activity (MPC-11 [5]): Active
< 50% | – | CNC(=O)c1ccc(-c2cnc3ccc(N4C[C@@H](C)O[C@@H](C)C4)nn23)cc1 | –
< 50% | – | C[C@@H]1CN(c2ccc3ncc(-c4ccc(CC#N)cc4)n3n2)C[C@H](C)O1 | –
< 50% | – | C[C@@H]1CN(c2ccc3ncc(-c4ccc(OC(F)(F)F)cc4)n3n2)C[C@H](C)O1 | –
